Experimental data: ChEMBL document CHEMBL3351655, “Scaffold decoration at positions 5 and 8 of 1,2,4-triazolo[1,5-c]pyrimidines to explore the antagonist profiling on adenosine receptors: a preliminary structure-activity relationship study” (J Med Chem, 2014)

Legend:
[1] = target: Adenosine receptors; A1 & A3 (Homo sapiens) (UniProt P30542+P0DMS8); experiment: Selectivity ratio of Ki for human adenosine A1 receptor expressed in CHO cells to Ki for human adenosine A3 receptor expressed in CHO cells; format: cell-based
CHO [2] = experiment: Selectivity ratio of Ki for human adenosine A2A receptor expressed in CHO cells to Ki for human adenosine A3 receptor expressed in CHO cells; format: cell-based
CHO [3] = experiment: Selectivity ratio of Ki for human adenosine A1 receptor expressed in CHO cells to Ki for human adenosine A2A receptor expressed in CHO cells; format: cell-based
Adenosine receptor A1 = target: T1, Adenosine receptor A1 (Homo sapiens, UniProt P30542); experiment: Displacement of [3H]CCPA from human adenosine A1 receptor expressed in CHO cells; format: cell-based
T1 sequence (P30542 whole entry): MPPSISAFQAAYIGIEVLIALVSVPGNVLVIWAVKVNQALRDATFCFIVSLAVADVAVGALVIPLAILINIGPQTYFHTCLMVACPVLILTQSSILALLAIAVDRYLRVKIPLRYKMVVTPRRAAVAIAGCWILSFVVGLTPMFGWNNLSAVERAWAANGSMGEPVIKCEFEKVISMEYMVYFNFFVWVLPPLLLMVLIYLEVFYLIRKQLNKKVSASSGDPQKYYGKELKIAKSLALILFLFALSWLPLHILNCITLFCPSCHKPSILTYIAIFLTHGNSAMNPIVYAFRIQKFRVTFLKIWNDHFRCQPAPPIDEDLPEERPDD
Procedure, shortened: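 Stably transfected CHO cells were homogenised and spun at 1000g to remove nuclei and fragments. Membranes were then pelleted at 100 000g, resuspended in binding buffer, frozen in liquid nitrogen and stored. Radioligand was [³H]CCPA, with nonspecific binding defined by 1 mM theophylline.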

Adenosine receptor A2a = Adenosine receptor A2a (Homo sapiens, UniProt P29274); experiment: Displacement of [3H]NECA from human adenosine A2A receptor expressed in CHO cells; format: cell-based
Adenosine receptor A2a, sequence (P29274 whole entry): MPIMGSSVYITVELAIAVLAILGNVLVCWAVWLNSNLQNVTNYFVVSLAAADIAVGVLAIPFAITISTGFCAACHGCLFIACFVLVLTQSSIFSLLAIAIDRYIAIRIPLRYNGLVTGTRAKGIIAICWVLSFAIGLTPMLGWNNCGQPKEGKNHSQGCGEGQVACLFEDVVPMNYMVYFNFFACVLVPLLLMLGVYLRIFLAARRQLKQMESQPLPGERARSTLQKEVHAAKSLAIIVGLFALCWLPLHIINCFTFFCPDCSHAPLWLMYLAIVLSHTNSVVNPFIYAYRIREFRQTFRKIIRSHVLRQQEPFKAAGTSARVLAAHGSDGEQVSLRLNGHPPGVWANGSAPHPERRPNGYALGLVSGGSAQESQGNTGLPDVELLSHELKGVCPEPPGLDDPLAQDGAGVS

Adenosine receptor A3 = target: T2, Adenosine receptor A3 (Homo sapiens, UniProt P0DMS8); experiment: Displacement of [3H]NECA from human adenosine A3 receptor expressed in CHO cells; format: cell-based
T2 sequence (P0DMS8 whole entry): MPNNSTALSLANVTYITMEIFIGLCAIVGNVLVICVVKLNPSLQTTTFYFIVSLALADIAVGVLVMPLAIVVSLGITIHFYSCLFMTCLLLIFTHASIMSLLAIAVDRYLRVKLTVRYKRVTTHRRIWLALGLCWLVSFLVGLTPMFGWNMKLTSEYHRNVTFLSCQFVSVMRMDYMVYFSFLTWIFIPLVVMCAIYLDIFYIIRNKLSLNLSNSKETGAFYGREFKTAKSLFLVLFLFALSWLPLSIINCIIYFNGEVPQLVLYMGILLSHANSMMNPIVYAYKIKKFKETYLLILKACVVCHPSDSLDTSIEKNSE
Procedure, shortened: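 Radioligand [³H]NECA was used on membranes from stably transfected CHO cells, prepared by a 1000g clearing spin then pelleting at 100 000g. Pellets were resuspended in binding buffer, frozen in liquid nitrogen and stored. Nonspecific binding was defined with 100 μM R-PIA.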

Adenosine receptor A2b = target: T3, Adenosine receptor A2b (Homo sapiens, UniProt P29275); experiment: Antagonist activity at human adenosine A2B receptor expressed in CHO cells assessed as inhibition of NECA-stimulated adenylyl cyclase activity; format: functional, cell-based
T3 sequence (P29275 whole entry): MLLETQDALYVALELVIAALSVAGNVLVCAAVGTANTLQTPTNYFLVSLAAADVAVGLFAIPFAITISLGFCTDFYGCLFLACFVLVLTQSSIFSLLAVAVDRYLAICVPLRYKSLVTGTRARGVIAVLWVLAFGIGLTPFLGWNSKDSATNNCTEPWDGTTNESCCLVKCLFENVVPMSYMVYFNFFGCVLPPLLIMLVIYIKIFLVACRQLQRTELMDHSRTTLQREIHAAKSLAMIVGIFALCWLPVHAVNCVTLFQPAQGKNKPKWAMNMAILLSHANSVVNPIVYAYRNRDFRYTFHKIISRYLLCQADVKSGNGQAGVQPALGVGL
Procedure, shortened: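 Membranes from stably transfected CHO cells, made with a single high-speed centrifugation of the homogenate. Incubated 20 min with about 150 000 cpm [α-³²P]ATP, in a mixture without EGTA and NaCl. IC50 for concentration-dependent inhibition of NECA-stimulated adenylyl cyclase was fitted with the Hill equation and converted to Ki by Cheng–Prusoff.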

| Compound | Ratio Ki [1] | Ratio Ki (CHO [2]) | Ratio Ki (CHO [3]) | Ki (Adenosine receptor A1) [nM] | Ki (Adenosine receptor A2a) [nM] | Ki (Adenosine receptor A3) [nM] | Ki (Adenosine receptor A2b) [µM] |
| --- | --- | --- | --- | --- | --- | --- | --- |
| CCOC(=O)c1cnc(NCc2ccc(OC)cc2)n2nc(-c3ccco3)nc12 | 21.7 | 2.46 | 8.8 | 1250 | 142 | 57.6 | 4.81 |
| CCCCC(CC)CNc1ncc(C(=O)O)c2nc(-c3ccco3)nn12 (stereo not given) | 0.11 | 2.06 | 0.05 | 1780 | 33800 | 16400 | > 10 |
| CNC(=O)c1cnc(NC(=O)Nc2ccccc2)n2nc(-c3ccco3)nc12 | 0.17 | 0.01 | 21.9 | 126 | 5.76 | 730 | 1.18 |
| CCOC(=O)c1cnc(NC2CCC2)n2nc(-c3ccco3)nc12 | 6.42 | 2.47 | 2.6 | 75.2 | 28.9 | 11.7 | > 3 |
| COc1ccc(CNc2ncc(C(=O)O)c3nc(-c4ccco4)nn23)cc1 | 1.04 | 2.25 | 0.46 | 5760 | 12400 | 5520 | > 30 |
| CCOC(=O)c1cnc(NCC2CCCCC2)n2nc(-c3ccco3)nc12 | 10.5 | 2.94 | 3.57 | 432 | 121 | 41.2 | > 10 |
| O=C(O)c1cnc(NC2CCCC2)n2nc(-c3ccco3)nc12 | 0.21 | 2.11 | 0.1 | 3790 | 37300 | 17700 | > 10 |
| CCOC(=O)c1cnc(SC)n2nc(-c3ccco3)nc12 | 2.17 | 3.6 | 0.6 | 5720 | 9500 | 2640 | > 30 |
| O=C(O)c1cnc(NCC2CCCCC2)n2nc(-c3ccco3)nc12 | 0.17 | 2.14 | 0.08 | 2740 | 33900 | 15800 | > 10 |
| CCOC(=O)c1cnc(N)n2nc(-c3ccco3)nc12 | 0.78 | 0.01 | 55.7 | 185 | 3.32 | 238 | 1.11 |
| Cc1ccc(CNc2ncc(C(=O)O)c3nc(-c4ccco4)nn23)cc1 | 3.63 | 1.58 | 2.29 | 2730 | 1190 | 751 | > 10 |
| CCOC(=O)c1cnc(N2CCOCC2)n2nc(-c3ccco3)nc12 | > 11.5 | 2.02 | > 5.68 | > 100000 | 17600 | 8700 | > 10 |
| CNC(=O)c1cnc(NC(=O)Cc2ccccc2)n2nc(-c3ccco3)nc12 | 0.25 | 0.01 | 23.9 | 296 | 12.4 | 1190 | 4.84 |
| CCOC(=O)c1cnc(N2CCCCC2)n2nc(-c3ccco3)nc12 | 5 | 4.62 | 1.08 | 8860 | 8180 | 1770 | > 10 |
| CCCCCNc1ncc(C(=O)OCC)c2nc(-c3ccco3)nn12 | 54.2 | 4.43 | 12.2 | 613 | 50.1 | 11.3 | > 10 |
| CCCCC(CC)CNc1ncc(C(=O)OCC)c2nc(-c3ccco3)nn12 (stereo not given) | 29.3 | 5.47 | 5.35 | 1150 | 215 | 39.3 | > 10 |
| CNC(=O)c1cnc(N)n2nc(-c3ccco3)nc12 | 0.22 | 0.02 | 9 | 135 | 15 | 609 | 2.03 |
| COc1ccc(CNc2ncc(C(=O)NCCc3ccccc3)c3nc(-c4ccco4)nn23)cc1OC | 4.39 | 0.74 | 5.9 | 385 | 65.2 | 87.7 | > 30 |
| CCOC(=O)c1cnc(N2CCCC2)n2nc(-c3ccco3)nc12 | 18.7 | 12.2 | 1.53 | 15600 | 10200 | 836 | > 10 |
| CCOC(=O)c1cnc(NCCOC)n2nc(-c3ccco3)nc12 | 21.6 | 2.78 | 7.77 | 2270 | 292 | 105 | > 10 |
| O=C(Nc1ncc(C(=O)NCCc2ccccc2)c2nc(-c3ccco3)nn12)NC1CCCCC1 | > 23.7 | 0.18 | > 129 | > 100000 | 773 | 4220 | > 30 |
| CCOC(=O)c1cnc(NC(=O)Cc2ccccc2)n2nc(-c3ccco3)nc12 | > 38.6 | 16.5 | > 2.34 | > 100000 | 42700 | 2590 | > 30 |
| O=C(O)c1cnc(NCc2ccc(-c3ccccc3)cc2)n2nc(-c3ccco3)nc12 | 1.06 | > 3.53 | < 0.3 | 30100 | > 100000 | 28300 | > 30 |
| CCCCCNc1ncc(C(=O)O)c2nc(-c3ccco3)nn12 | 0.39 | 1.02 | 0.39 | 10400 | 26900 | 26300 | > 10 |
| CCOC(=O)c1cnc(NCc2ccc(F)cc2)n2nc(-c3ccco3)nc12 | 20.1 | 0.85 | 23.7 | 932 | 39.3 | 46.3 | 1.97 |
| O=C(O)c1cnc(NC2CC2)n2nc(-c3ccco3)nc12 | 6.73 | 3.61 | 1.86 | 1110 | 596 | 165 | > 10 |
| CC(C)Nc1ncc(C(=O)O)c2nc(-c3ccco3)nn12 | 0.26 | 0.44 | 0.59 | 4490 | 7660 | 17500 | > 10 |
| CCOC(=O)c1cnc(NC2CCCCC2)n2nc(-c3ccco3)nc12 | 1.08 | 0.45 | 2.39 | 141 | 58.9 | 131 | > 10 |
| Nc1ncc(C(=O)NCCc2ccccc2)c2nc(-c3ccco3)nn12 | 0.41 | 0.08 | 5.14 | 57.1 | 11.1 | 140 | 5.32 |
| O=C(O)c1cnc(NC(c2ccccc2)c2ccccc2)n2nc(-c3ccco3)nc12 | 1.18 | > 48 | < 0.02 | 2450 | > 100000 | 2070 | > 30 |
